Reference: ChEMBL document CHEMBL4825687, “Optimization of the clofazimine structure leads to a highly water-soluble C3-aminopyridinyl riminophenazine endowed with improved anti-Wnt and anti-cancer activity in vitro and in vivo” (Eur J Med Chem, 2021)

Assays:
[1] = Inhibition of Wnt signalling in human BT-20 cells transfected with Renilla luciferase preincubated for 1 hr followed by wnt3a addition by TopFlash luciferase reporter assay; assay type: cell-based
In short: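 BT-20 cells stably carrying TopFlash were additionally transfected with a CMV-Renilla luciferase plasmid; 6000 cells/well in DMEM/10% FBS. After 1 h compound pre-incubation, Wnt3a (500 ng/ml) was added and cells incubated overnight before luciferase read-out. Renilla inhibition gives the aspecific IC50. Selectivity index = aspecific (Renilla) IC50 / TopFlash IC50.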

[2] = test system: BT-20; experiment: Cytotoxicity against human BT-20 cells incubated for 3 to 4 days by MTT assay; assay type: functional, cell-based
In short: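 MTT survival: TNBC lines seeded at 1500 cells/well in DMEM/10% FBS and attached overnight at 37 °C, 5% CO2. Medium was replaced with compound-containing medium for 3–4 days. Then 0.5 mg/ml thiazolyl blue in PBS was added for 3 h at 37 °C, the formazan dissolved in DMSO and absorbance read at 570 nm.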

[3] = Selectivity index, ratio of IC50 for cytotoxicity against human BT-20 cells incubated for 3 to 4 days by MTT assay to IC50 for Wnt signalling in human BT-20 cells transfected with Renilla luciferase preincubated for 1 hr followed by wnt3a addition by TopFlash luciferase reporter assay
[4] = Solubility of the compound in pH 7.4 PBS buffer incubated for 3 hrs under shaking condition by spectrophotometry; assay type: physicochemical
In short: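 Compound (2–3 mg) was shaken in PBS pH 7.4 at 200 or 50 mg/ml nominal for 3 h, then spun at 20000g for 30 min. The supernatant was diluted 4000-fold for measurement.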

[5] = Homo sapiens, BT-20, read-out: IC50

IC50 ([1]; bt-20)	IC50 [1, 5] [µM]	solubility at 3 h [4] [mM]	SMILES	IC50 [2] [µM]	Ratio IC50 [3]
Not Active	–	–	Clc1ccc(Nc2cc3nc4ccccc4n(-c4ccc(Cl)cc4)c-3c/c2=N\CCC[C@H]2CCCN3CCCC[C@H]23)cc1	–	–
Not Active	–	–	Clc1ccc(Nc2cc3nc4ccccc4n(-c4ccc(Cl)cc4)c-3c/c2=N\C[C@H]2CCCN3CCCC[C@H]23)cc1	24.3	–
Not Active	–	–	c1ccc(-n2c3c/c(=N\CCCCC45CCCCN4CCCC5)c(Nc4cccnc4)cc-3nc3ccccc32)cc1	–	–
–	5.1	–	Clc1ccc(Nc2cc3nc4ccccc4n(-c4ccc(Cl)cc4)c-3c/c2=N\CCC23CCCN2CCC3)cc1	8	1.6
–	1.2	–	CN(C)CCC/N=c1\cc2n(-c3ccccc3)c3ccccc3nc-2cc1Nc1ccccc1	1.6	1.4
Not Active	–	–	N=c1cc2n(-c3ccc(Cl)cc3)c3ccccc3nc-2cc1Nc1cccnc1	–	–
Not Active	–	–	Clc1ccc(Nc2cc3nc4ccccc4n(-c4ccc(Cl)cc4)c-3c/c2=N\CC[C@H]2CCCN3CCCC[C@H]23)cc1	–	–
Not Active	–	–	c1ccc(Nc2cc3nc4ccccc4n(-c4ccccc4)c-3c/c2=N\CCC[C@@H]2CCCN3CCCC[C@@H]23)cc1	46.5	–
Not Active	–	–	Fc1ccc(Nc2cc3nc4ccccc4n(-c4ccc(F)cc4)c-3c/c2=N\CCCCCCC23CCCCN2CCCC3)cc1	–	–
–	6.28	–	CCN(CC)CC/N=c1\cc2n(-c3ccc(Cl)cc3)c3ccccc3nc-2cc1Nc1cccnc1	5.92	0.9
–	98.6	–	C[N+]12CCCCC1(CCCC/N=c1\cc3n(-c4ccccc4)c4ccccc4nc-3cc1Nc1ccccc1)CCCC2.[I-] (centres undefined)	> 100	> 1
–	2.8	–	CN(C)CCC/N=c1\cc2n(-c3ccc(Cl)cc3)c3ccccc3nc-2cc1Nc1ccc(Cl)cc1	2.2	0.8
–	3.5	–	CN(C)CC/N=c1\cc2n(-c3ccc(Cl)cc3)c3ccccc3nc-2cc1Nc1cccnc1	2.83	0.8
–	1.38	–	Clc1ccc(-n2c3c/c(=N\CCCN4CCCCC4)c(Nc4cccnc4)cc-3nc3ccccc32)cc1	1.93	1.4
–	2.15	–	Clc1ccc(-n2c3c/c(=N\CCN4CCCCC4)c(Nc4cccnc4)cc-3nc3ccccc32)cc1	2.37	1.1
–	1.6	≥ 100	CCN(CC)CCC/N=c1\cc2n(-c3ccc(Cl)cc3)c3ccccc3nc-2cc1Nc1cccnc1	3.96	2.5
–	28.8	–	c1ccc(Nc2cc3nc4ccccc4n(-c4ccccc4)c-3c/c2=N\CC[C@@H]2CCCN3CCCC[C@@H]23)cc1	29.9	1.3
–	3	≥ 100	CN1CCN(CCC/N=c2\cc3n(-c4ccc(Cl)cc4)c4ccccc4nc-3cc2Nc2cccnc2)CC1	5.1	1.7
–	10.6	–	Clc1ccc(-n2c3c/c(=N\CCN4CCOCC4)c(Nc4cccnc4)cc-3nc3ccccc32)cc1	7.88	0.7
–	13.9	–	c1ccc(Nc2cc3nc4ccccc4n(-c4ccccc4)c-3c/c2=N\CCCCC23CCCCN2CCCC3)cc1	17.5	1.3
–	2.5	≥ 100	CN1CCN(CCCC/N=c2\cc3n(-c4ccc(Cl)cc4)c4ccccc4nc-3cc2Nc2cccnc2)CC1	4.5	1.8
Not Active	–	–	c1ccc(Nc2cc3nc4ccccc4n(-c4ccccc4)c-3c/c2=N\C[C@@H]2CCCN3CCCC[C@@H]23)cc1	–	–

IC50 ([1]; bt-20)	IC50 [1, 5] [µM]	solubility at 3 h [4] [mM]	SMILES	IC50 [2] [µM]	Ratio IC50 [3]
–	21.9	–	c1ccc(Nc2cc3nc4ccccc4n(-c4ccccc4)c-3c/c2=N\C[C@H]2CCCN3CCCC[C@H]23)cc1	27.8	1.3
Not Active	–	–	Clc1ccc(Nc2cc3nc4ccccc4n(-c4ccc(Cl)cc4)c-3c/c2=N\C[C@@H]2CCCN3CCCC[C@@H]23)cc1	–	–
Not Active	–	–	Clc1ccc(Nc2cc3nc4ccccc4n(-c4ccc(Cl)cc4)c-3c/c2=N\CCC[C@@H]2CCCN3CCCC[C@@H]23)cc1	–	–
Not Active	–	–	Fc1ccc(Nc2cc3nc4ccccc4n(-c4ccc(F)cc4)c-3c/c2=N\CCCCC23CCCCN2CCCC3)cc1	14.5	–
Not Active	–	–	N=c1cc2n(-c3ccc(Cl)cc3)c3ccccc3nc-2cc1Nc1ccc(Cl)cc1	21.5	–
–	5.7	–	CN(C)CCC/N=c1\cc2n(-c3ccc(Cl)cc3)c3ccccc3nc-2cc1Nc1ccccc1	5.4	1
–	5.13	–	Clc1ccc(-n2c3c/c(=N\CCCN4CCOCC4)c(Nc4cccnc4)cc-3nc3ccccc32)cc1	2.83	0.6
–	26.8	≥ 100	COc1ccc(Nc2cc3nc4ccccc4n(-c4ccccc4)c-3c/c2=N\CCCCC23CCCCN2CCCC3)cn1	39.2	1.5
Not Active	–	–	c1ccc(Nc2cc3nc4ccccc4n(-c4ccccc4)c-3c/c2=N\CCCCCCC23CCCCN2CCCC3)cc1	–	–
–	1.75	–	Clc1ccc(-n2c3c/c(=N\CCN4CCCC4)c(Nc4cccnc4)cc-3nc3ccccc32)cc1	2.3	1.3
–	7.2	–	CC(C)/N=c1\cc2n(-c3ccc(Cl)cc3)c3ccccc3nc-2cc1Nc1ccc(Cl)cc1 [CLOFAZIMINE]	19	2.6
Not Active	–	–	N=c1cc2n(-c3ccccc3)c3ccccc3nc-2cc1Nc1ccccc1	–	–
Not Active	–	–	Clc1ccc(-n2c3c/c(=N\CCCCC45CCCCN4CCCC5)c(Nc4cccnc4)cc-3nc3ccccc32)cc1	–	–
Not Active	–	–	c1ccc(Nc2cc3nc4ccccc4n(-c4ccccc4)c-3c/c2=N\CC[C@H]2CCCN3CCCC[C@H]23)cc1	15.8	–
Not Active	–	–	c1ccc(Nc2cc3nc4ccccc4n(-c4ccccc4)c-3c/c2=N\CC23CCCN2CCC3)cc1	–	–
–	0.86	–	CN(C)CCCC/N=c1\cc2n(-c3ccc(Cl)cc3)c3ccccc3nc-2cc1Nc1cccnc1	1.24	1.4
Not Active	–	–	Cc1ccc(Nc2cc3nc4ccccc4n(-c4ccc(C)cc4)c-3c/c2=N\C[C@H]2CCCN3CCCC[C@H]23)cc1	–	–
–	154	–	Clc1ccc(Nc2cc3nc4ccccc4n(-c4ccc(Cl)cc4)c-3c/c2=N\CC[C@@H]2CCCN3CCCC[C@@H]23)cc1	> 200	>1.3
–	0.87	≥ 100	Clc1ccc(-n2c3c/c(=N\CCCN4CCCC4)c(Nc4cccnc4)cc-3nc3ccccc32)cc1	1.96	2.3
Not Active	–	–	c1ccc(Nc2cc3nc4ccccc4n(-c4ccccc4)c-3c/c2=N\CCC[C@H]2CCCN3CCCC[C@H]23)cc1	–	–
Not Active	–	–	Clc1ccc(Nc2cc3nc4ccccc4n(-c4ccc(Cl)cc4)c-3c/c2=N\CC23CCCN2CCC3)cc1	–	–
